{"source": "ChEMBL document CHEMBL5712887", "about": "“Disruption of BRD4 at H3K27Ac-enriched enhancer region correlates with decreased c-Myc expression in Merkel cell carcinoma” (Epigenetics, 2015)", "key": {"MCC-3 [1]": {"system": "MCC-3", "assay": "Antitumor activity against human MCC-3 cells xenografted in NSG mouse assessed as reduction in c-Myc mRNA expression at 50 mg/kg, ip administered daily for 3 weeks and measured post-last dose by qRT-PCR analysis", "format": "functional, organism-based", "method_in_brief": "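Excised xenograft tumours from NSG mice dosed i.p. daily for 3 weeks (vehicle 10% 2-hydroxypropyl-β-cyclodextrin in water) versus vehicle group. c-Myc mRNA measured by qRT-PCR on 3 biological replicates.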"}, "[2]": {"assay": "Antitumor activity against human MCC-3 cells xenografted in NSG mouse assessed as reduction in tumor volume at 50 mg/kg, ip administered daily for 3 weeks and measured post-last dose by caliper method relative to control", "format": "functional", "set-up": "scale not given: the % may be the effect or the level left"}, "MCC-3 [3]": {"system": "MCC-3", "assay": "Antitumor activity against human MCC-3 cells xenografted in NSG mouse assessed as effect on H3K27Ac expression at 50 mg/kg, ip administered daily for 3 weeks and measured post-last dose by immunoblotting method", "format": "functional, organism-based", "method_in_brief": "(§1)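 Tumours excised at endpoint from NSG mice bearing subcutaneous flank xenografts (~100 mm3 at randomisation), dosed i.p. daily for 3 weeks, vehicle 10% 2-hydroxypropyl-β-cyclodextrin in water. Lysates resolved by SDS-PAGE, electroblotted to PVDF (200V, 2 h). Membranes blocked in 5% milk, primary antibody overnight at 4°C, then secondary 1 h, and detected by ECL.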"}, "[4]": {"assay": "Antitumor activity against human MKL-1 cells xenografted in NSG mouse assessed as reduction in tumor volume at 50 mg/kg, ip administered daily for 3 weeks and measured post-last dose by caliper method relative to control", "format": "functional", "set-up": "scale not given: the % may be the effect or the level left", "method_in_brief": "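NSG mice with subcutaneous flank xenografts (MKL-1: 2 × 10^7 cells in matrigel), randomised at ~100 mm3 (n ≥ 7 per group). Dosed i.p. daily for 3 weeks; vehicle 10% 2-hydroxypropyl-β-cyclodextrin in water. Calipers, volume = L2 × W/2; final tumour volume, mean ± SEM, Mann-Whitney test.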"}, "MCC-3 [5]": {"system": "MCC-3", "assay": "Antitumor activity against human MCC-3 cells xenografted in NSG mouse assessed as reduction in c-Myc expression at 50 mg/kg, ip administered daily for 3 weeks and measured post-last dose by immunoblotting method", "format": "functional, organism-based", "method_in_brief": "as §1"}, "MCC-3 [6]": {"system": "MCC-3", "assay": "Antitumor activity against human MCC-3 cells xenografted in NSG mouse assessed as effect on BRD4 expression at 50 mg/kg, ip administered daily for 3 weeks and measured post-last dose by immunoblotting method", "format": "functional, organism-based", "method_in_brief": "as §1"}, "Mus musculus": {"system": "Mus musculus", "assay": "In vivo disruption of BRD4 occupancy at the putative c-Myc super-enhancer region in human MCC-3 cells xenografted NSG mouse at 50 mg/kg, ip administered daily for 3 weeks and measured post-last dose by ChIP-qPCR analysis", "format": "functional, organism-based", "method_in_brief": "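Frozen xenograft tumours crosslinked with 1% formaldehyde for 10 min, quenched with 0.125 M glycine, lysed and sonicated. Anti-BRD4 IP on anti-rabbit IgG beads. SYBR qPCR with primers at the putative c-Myc super-enhancer, plus control regions 5000 bp up- and downstream. 3 biological replicates, vehicle versus treated.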"}, "[7]": {"assay": "Toxicity in human MCC-3 cells xenografted NSG mouse assessed as effect on body weight at 50 mg/kg, ip administered daily for 3 weeks", "format": "organism-based", "details": "in vivo, 504 h", "method_in_brief": "(§2)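 Mice with subcutaneous xenografts dosed i.p. daily for 3 weeks (vehicle 10% 2-hydroxypropyl-β-cyclodextrin in water) and monitored daily. Toxicity judged from body weight, food and water intake, activity and general examination.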"}, "[8]": {"assay": "Toxicity in human MCC-3 cells xenografted NSG mouse assessed as effect on food intake at 50 mg/kg, ip administered daily for 3 weeks", "format": "organism-based", "details": "in vivo, 504 h", "method_in_brief": "as §2"}, "[9]": {"assay": "Toxicity in human MCC-3 cells xenografted NSG mouse assessed as effect on water intake at 50 mg/kg, ip administered daily for 3 weeks", "format": "organism-based", "details": "in vivo, 504 h", "method_in_brief": "as §2"}, "[10]": {"assay": "Toxicity in human MCC-3 cells xenografted NSG mouse assessed as effect on activity at 50 mg/kg, ip administered daily for 3 weeks", "format": "organism-based", "details": "in vivo, 504 h", "method_in_brief": "as §2"}, "[11]": {"assay": "Toxicity in human MKL-1 cells xenografted NSG mouse assessed as effect on body weight at 50 mg/kg, ip administered daily for 3 weeks", "format": "organism-based", "details": "in vivo, 504 h", "method_in_brief": "as §2"}, "[12]": {"assay": "Toxicity in human MCC-3 cells xenografted NSG mouse assessed as effect on general examination at 50 mg/kg, ip administered daily for 3 weeks", "format": "organism-based", "details": "in vivo, 504 h", "method_in_brief": "as §2"}, "[13]": {"assay": "Toxicity in human MKL-1 cells xenografted NSG mouse assessed as effect on food intake at 50 mg/kg, ip administered daily for 3 weeks", "format": "organism-based", "details": "in vivo, 504 h", "method_in_brief": "as §2"}, "[14]": {"assay": "Toxicity in human MKL-1 cells xenografted NSG mouse assessed as effect on water intake at 50 mg/kg, ip administered daily for 3 weeks", "format": "organism-based", "details": "in vivo, 504 h", "method_in_brief": "as §2"}, "[15]": {"assay": "Toxicity in human MKL-1 cells xenografted NSG mouse assessed as effect on activity at 50 mg/kg, ip administered daily for 3 weeks", "format": "organism-based", "details": "in vivo, 504 h", "method_in_brief": "as §2"}, "[16]": {"assay": "Toxicity in human MKL-1 cells xenografted NSG mouse assessed as effect on general examination at 50 mg/kg, ip administered daily for 3 weeks", "format": "organism-based", "details": "in vivo, 504 h", "method_in_brief": "as §2"}}, "note": "Activity calls are given as the source filed them. The rule behind the calls is not given here."}
{"smiles": "Cc1sc2c(c1C)C(c1ccc(Cl)cc1)=N[C@@H](CC(=O)OC(C)(C)C)c1nnc(C)n1-2", "values": [{"measurement": "Activity", "setting": "MCC-3 [1]", "result": "Active"}, {"measurement": "Activity", "setting": "[2]", "result": 75.6, "unit": "%"}, {"measurement": "Activity", "setting": "MCC-3 [3]", "result": "inactive"}, {"measurement": "Activity", "setting": "[4]", "result": 48.9, "unit": "%"}, {"measurement": "Activity", "setting": "MCC-3 [5]", "result": "Active"}, {"measurement": "Activity", "setting": "MCC-3 [6]", "result": "inactive"}, {"measurement": "Activity", "setting": "Mus musculus", "result": "Active"}, {"measurement": "Activity", "setting": "[7]", "result": "Non-Toxic"}, {"measurement": "Activity", "setting": "[8]", "result": "Non-Toxic"}, {"measurement": "Activity", "setting": "[9]", "result": "Non-Toxic"}, {"measurement": "Activity", "setting": "[10]", "result": "Non-Toxic"}, {"measurement": "Activity", "setting": "[11]", "result": "Non-Toxic"}, {"measurement": "Activity", "setting": "[12]", "result": "Non-Toxic"}, {"measurement": "Activity", "setting": "[13]", "result": "Non-Toxic"}, {"measurement": "Activity", "setting": "[14]", "result": "Non-Toxic"}, {"measurement": "Activity", "setting": "[15]", "result": "Non-Toxic"}, {"measurement": "Activity", "setting": "[16]", "result": "Non-Toxic"}]}
